Laboratory results from ChEMBL document CHEMBL1141128, “Structure-activity relationship study on a simple cationic peptide motif for cellular delivery of antisense peptide nucleic acid” (J Med Chem, 2005).
Non-standard residues stand in square brackets, D forms with d. Residues, ends and D or L forms follow the SMILES beside them. Lys(Me2) = CN(C)CCCC[C@H](N)C(=O)O; hLys = NCCCCC[C@H](N)C(=O)O; Nlys = NCCCCNCC(=O)O

Legend:
BCL1 [1] = test: Inhibitory concentration against BCL1 cell proliferation in WST-1 assay; Range 10-20; type: functional, Mus musculus
Outline: (§1)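 BCL1 cells, 2000 per well, grown in DMEM with 10% FBS at 37 °C and 5% CO2. Exposed to conjugate for 3 days, then viable cells read by WST-1 absorbance at 450 nm. Value is the concentration at which absorbance fell below 50% of untreated control; triplicates.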

CD40 mRNA [2] = test: […] CD40 expression in BCL1 cells treated with 10 uM peptide nucleic acid (PNA)conjugate; n=3; type: functional, cell-based; settings: Mus musculus
Outline: (§2)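 Mouse BCL1 cells in DMEM with 10% FBS, given conjugate at 1, 3 or 10 μM by free uptake (no transfection agent) for 3 days. Cells trypsinised and stained 1 h with FITC anti-CD40 (HM40-3) or isotype control, then surface CD40 read by flow cytometry. Results are % untreated control, mean ± SD, n = 3.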

CD40 mRNA [3] = test: […] CD40 expression in BCL1 cells treated with 1 uM peptide nucleic acid (PNA)conjugate; n=3; type: functional, cell-based; settings: Mus musculus; outline: as §2
CD40 mRNA [4] = test: […] CD40 expression in BCL1 cells treated with 3 uM peptide nucleic acid (PNA)conjugate; n=3; type: functional, cell-based; settings: Mus musculus; outline: as §2
[5] = Half-life of the conjugate when treated with 25% murine serum for enzymatic stability; type: ADME; settings: mouse
Outline: (§3)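 Conjugates at 20 μM in 10% FBS RPMI 1640 medium or 25% mouse serum (Hepes-stabilised, diluted in PBS, pH 7.1–7.4), incubated at 37 °C. Sampled to 168 h (FBS) or 48 h (serum); proteins precipitated with 10% DCA, PNA 6mer internal standard added. Analysed by C3 RP-HPLC at 60 °C; t1/2 from normalised full-length peak area versus time.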

[6] = Half-life of the conjugate when treated with 10% foetal bovine serum for enzymatic stability; type: ADME, Bos taurus; settings: cattle; outline: as §3
BCL1 [7] = test: Inhibitory concentration against BCL1 cell proliferation in WST-1 assay; type: functional, Mus musculus; outline: as §1
[8] = Half-life of the conjugate when treated with 25% murine serum for enzymatic stability; No data available; type: ADME; settings: mouse; outline: as §3

Row | SMILES | IC50 (BCL1 [1]) [µM] | UTC (CD40 mRNA [2]) [%] | UTC (CD40 mRNA [3]) [%] | UTC (CD40 mRNA [4]) [%] | half-life [5] [h] | half-life [6] [h] | IC50 for cell proliferation (BCL1 [7]) [µM] | T1/2 [8]
1 | NCCCC[C@@H](C=O)NC(=O)[C@H](CCCCN)NC(=O)[C@H](CCCCN)NOC(=O)[C@H](CCCN)NC(=O)[C@H](CCCCN)NC(=O)[C@H](CCCCN)NOC(=O)[C@H](CCCN)NC(=O)[C@H](CCCCN)NC(=O)[C@@H](N)CCCCN | 20 | 34 | 94 | 65 | 18 | > 168 | – | –
2 | N=C(N)NCCCC[C@H](NC(=O)[C@H](CCCCNC(=N)N)NC(=O)[C@H](CCCCNC(=N)N)NC(=O)[C@H](CCCCNC(=N)N)NC(=O)[C@H](CCCCNC(=N)N)NC(=O)[C@H](CCCCNC(=N)N)NC(=O)[C@H](CCCCNC(=N)N)NC(=O)[C@@H](N)CCCCNC(=N)N)C(=O)N[C@H](C=O)CCCCN | – | 20 | 91 | 45 | 15 | > 168 | 5 | –
3 | NCCCC[C@@H](C=O)NOC(=O)C(CCCN)NC(=O)[C@H](CCCCN)NOC(=O)C(CCCN)NC(=O)[C@H](CCCCN)NOC(=O)C(CCCN)NC(=O)[C@H](CCCCN)NOC(=O)C(CCCN)NC(=O)[C@@H](N)CCCCN (some centres undefined) | – | 42 | 94 | 61 | – | > 168 | 5 | No data available
4 | NCCCC[C@@H](C=O)NC(=O)[C@H](CCCCN)NC(=O)[C@@H](CCCCN)NC(=O)[C@H](CCCCN)NC(=O)[C@H](CCCCN)NC(=O)[C@@H](CCCCN)NC(=O)[C@H](CCCCN)NC(=O)[C@@H](N)CCCCN | 20 | 62 | 102 | 87 | > 48 | > 168 | – | –
5 | NCCCC[C@@H](C=O)NOC(=O)[C@H](CCCN)NOC(=O)[C@H](CCCN)NC(=O)[C@H](CCCCN)NC(=O)[C@H](CCCCN)NC(=O)[C@H](CCCCN)NC(=O)[C@H](CCCCN)NOC(=O)[C@H](CCCN)NOC(=O)[C@@H](N)CCCN | – | – | – | – | – | > 168 | – | No data available
6 | NCCCC[C@@H](C=O)NOC(=O)C(CCCN)NOC(=O)C(CCCN)NC(=O)[C@H](CCCCN)NC(=O)[C@H](CCCCN)NC(=O)[C@H](CCCCN)NC(=O)[C@H](CCCCN)NOC(=O)C(CCCN)NOC(=O)C(N)CCCN (some centres undefined) | – | 52 | 97 | 69 | – | – | 5 | –
7 | NCCCC[C@H](NC(=O)CN(CCCCN)C(=O)CN(CCCCN)C(=O)CN(CCCCN)C(=O)CN(CCCCN)C(=O)CN(CCCCN)C(=O)CN(CCCCN)C(=O)CN(CCCCN)C(=O)CN(CCCCN)C(=O)CN)C(=O)O (H-G[Nlys][Nlys][Nlys][Nlys][Nlys][Nlys][Nlys][Nlys]K-OH) | 20 | 56 | 92 | 80 | > 48 | > 168 | – | –
8 | NCCCC[C@@H](C=O)NC(=O)[C@H](Cc1c[nH]cn1)NC(=O)[C@H](Cc1c[nH]cn1)NC(=O)[C@H](Cc1c[nH]cn1)NC(=O)[C@H](Cc1c[nH]cn1)NC(=O)[C@H](Cc1c[nH]cn1)NC(=O)[C@H](Cc1c[nH]cn1)NC(=O)[C@H](Cc1c[nH]cn1)NC(=O)[C@@H](N)Cc1c[nH]cn1 (H-HHHHHHHHK-aldehyde) | – | 64 | 81 | 74 | 44 | > 168 | >20 | –
9 | NCCCC[C@@H](C=O)NC(=O)[C@H](Cc1c[nH]cn1)NC(=O)[C@H](CCCCN)NC(=O)[C@H](Cc1c[nH]cn1)NC(=O)[C@H](CCCCN)NC(=O)[C@H](Cc1c[nH]cn1)NC(=O)[C@H](CCCCN)NC(=O)[C@H](Cc1c[nH]cn1)NC(=O)[C@@H](N)CCCCN (H-KHKHKHKHK-aldehyde) | – | 73 | 88 | 87 | 6 | > 168 | >20 | –
10 | NCCCC[C@@H](C=O)NC(=O)[C@H](CCCCN)NC(=O)[C@H](CCCCN)NC(=O)[C@H](Cc1c[nH]cn1)NC(=O)[C@H](CCCCN)NC(=O)[C@H](CCCCN)NC(=O)[C@H](Cc1c[nH]cn1)NC(=O)[C@H](CCCCN)NC(=O)[C@@H](N)CCCCN (H-KKHKKHKKK-aldehyde) | 20 | 52 | 86 | 73 | 6 | > 168 | – | –
11 | CN(C)CCCC[C@H](NC(=O)[C@H](CCCCN)NC(=O)[C@H](CCCCN)NC(=O)[C@H](CCCCN(C)C)NC(=O)[C@H](CCCCN)NC(=O)[C@@H](N)CCCCN)C(=O)N[C@@H](CCCCN)C(=O)N[C@@H](CCCCN)C(=O)N[C@H](C=O)CCCCN (H-KK[Lys(Me2)]KK[Lys(Me2)]KKK-aldehyde) | – | 41 | 96 | 78 | 22 | > 168 | 5 | –
12 | NCCCC[C@H](NC(=O)[C@H](CCCCN)NC(=O)[C@H](CCCCN)NC(=O)CN(CCCCN)C(=O)[C@H](CCCCN)NC(=O)[C@H](CCCCN)NC(=O)CN(CCCCN)C(=O)[C@H](CCCCN)NC(=O)[C@@H](N)CCCCN)C(=O)O (H-KK[Nlys]KK[Nlys]KKK-OH) | 20 | 60 | 104 | 88 | 29 | > 168 | – | –
13 | NCCCCC[C@H](NC(=O)[C@H](CCCCN)NC(=O)[C@H](CCCCN)NC(=O)[C@H](CCCCCN)NC(=O)[C@H](CCCCN)NC(=O)[C@@H](N)CCCCN)C(=O)N[C@@H](CCCCN)C(=O)N[C@@H](CCCCN)C(=O)N[C@H](C=O)CCCCN (H-KK[hLys]KK[hLys]KKK-aldehyde) | – | 31 | 76 | 61 | 10 | > 168 | >20 | –
14 | CN(C)CCCC[C@H](NC(=O)[C@H](CCCCN(C)C)NC(=O)[C@H](CCCCN(C)C)NC(=O)[C@H](CCCCN(C)C)NC(=O)[C@H](CCCCN(C)C)NC(=O)[C@H](CCCCN(C)C)NC(=O)[C@H](CCCCN(C)C)NC(=O)[C@@H](N)CCCCN(C)C)C(=O)N[C@H](C=O)CCCCN (H-[Lys(Me2)][Lys(Me2)][Lys(Me2)][Lys(Me2)][Lys(Me2)][Lys(Me2)][Lys(Me2)][Lys(Me2)]K-aldehyde) | – | 71 | 94 | 89 | > 48 | > 168 | 10 | –
15 | NCCCCC[C@H](NC(=O)[C@H](CCCCCN)NC(=O)[C@H](CCCCN)NC(=O)[C@H](CCCCN)NC(=O)[C@H](CCCCN)NC(=O)[C@H](CCCCN)NC(=O)[C@H](CCCCCN)NC(=O)[C@@H](N)CCCCCN)C(=O)N[C@H](C=O)CCCCN (H-[hLys][hLys]KKKK[hLys][hLys]K-aldehyde) | – | 34 | 86 | 66 | – | 120 | >20 | –
16 | NCCCCC[C@H](NC(=O)[C@H](CCCCCN)NC(=O)[C@H](CCCCCN)NC(=O)[C@H](CCCCCN)NC(=O)[C@H](CCCCCN)NC(=O)[C@H](CCCCCN)NC(=O)[C@H](CCCCCN)NC(=O)[C@@H](N)CCCCCN)C(=O)N[C@H](C=O)CCCCN (H-[hLys][hLys][hLys][hLys][hLys][hLys][hLys][hLys]K-aldehyde) | – | 31 | 87 | 65 | 17 | > 168 | 10 | –
